Measurements from ChEMBL document CHEMBL1909500, “Synthesis and in vitro anticancer activity of 6,7-methylenedioxy (or 5-hydroxy-6-methoxy)-2-(substituted selenophenyl)quinolin-4-one analogs” (Eur J Med Chem, 2011).
Activity calls are given as the source filed them. The calls are words filed in the database; no cut-off is given here.

What was measured:
[1] = test system: 786-0; assay: Anticancer activity against human 786-0 cells after 48 hrs by MTT assay; assay type: functional; settings: 786-0, 48 h
[2] = test system: RXF 393; assay: Anticancer activity against human RXF393 cells after 48 hrs by MTT assay; assay type: functional; settings: RXF 393, 48 h
[3] = test system: NCI/ADR-RES; assay: Anticancer activity against human NCI/ADR-RES cells after 48 hrs by MTT assay; assay type: functional
[4] = test system: HL-60; assay: Cell cycle arrest in human HL60 assessed as cell accumulation in Sub-G1 phase at 1 uM after 24 hrs pretreated with pan-caspase inhibitor z-VAD-fmk for 3 hrs by propidium iodide staining-based flow cytometric analysis; assay type: functional; set-up: scale not given: the % may be the effect or the level left
In short: (§1)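 HL-60 cells were preincubated for 3 h with or without the pan-caspase inhibitor z-VAD-fmk, then co-exposed to compound at 1 μM for 24 h. Cells were washed in PBS and fixed overnight in ice-cold 70% ethanol at −20 °C. They were stained for 30 min in the dark with propidium iodide 4 μg/mL, 0.1 mg/ml RNase and 1% Triton X-100. DNA content was read on a FACScan flow cytometer.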

[5] = test system: HL-60; assay: Cell cycle arrest in human HL60 assessed as cell accumulation in S phase at 1 uM after 24 hrs by propidium iodide staining-based flow cytometric analysis; assay type: functional; in short: as §1
[6] = test system: EKVX; assay: Anticancer activity against human EKVX cells after 48 hrs by MTT assay; assay type: functional
[7] = test system: MCF7; assay: Anticancer activity against human MCF7 cells after 48 hrs by MTT assay; assay type: functional; settings: MCF7, 48 h
[8] = test system: DU-145; assay: Anticancer activity against human DU145 cells after 48 hrs by MTT assay; assay type: functional; settings: DU-145, 48 h
[9] = test system: HL-60; assay: Cell cycle arrest in human HL60 assessed as cell accumulation in G0/G1 phase at 1 uM after 24 hrs pretreated with pan-caspase inhibitor z-VAD-fmk for 3 hrs by propidium iodide staining-based flow cytometric analysis; assay type: functional; set-up: scale not given: the % may be the effect or the level left; in short: as §1
[10] = test system: HL-60; assay: Growth inhibition of human HL60 cells after 24 to 48 hrs by trypan blue exclusion assay; assay type: functional, cell-based
In short: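 HL-60 cells were given the indicated concentrations for 24 h and 48 h. Viable cells were counted by trypan blue exclusion. Values are mean ± SD of four independent experiments.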

[11] = test system: NCI-H322M; assay: Anticancer activity against human NCI-H322M cells after 48 hrs by MTT assay; assay type: functional
[12] = test system: SK-OV-3; assay: Anticancer activity against human SKOV3 cells after 48 hrs by MTT assay; assay type: functional; settings: SK-OV-3, 48 h
[13] = test system: NCI-H460; assay: Anticancer activity against human NCI-H460 cells after 48 hrs by MTT assay; assay type: functional; settings: NCI-H460, 48 h
[14] = test system: HL-60; assay: Cell cycle arrest in human HL60 assessed as cell accumulation in S phase at 1 uM after 24 hrs pretreated with pan-caspase inhibitor z-VAD-fmk for 3 hrs by propidium iodide staining-based flow cytometric analysis; assay type: functional; set-up: scale not given: the % may be the effect or the level left; in short: as §1
[15] = test system: U-251; assay: Anticancer activity against human U251 cells after 48 hrs by MTT assay; assay type: functional; settings: U-251, 48 h
[16] = test system: HL-60; assay: Cell cycle arrest in human HL60 assessed as cell accumulation in G2/M phase at 1 uM after 24 hrs by propidium iodide staining-based flow cytometric analysis; assay type: functional; in short: as §1
[17] = test system: KM12; assay: Anticancer activity against human KM12 cells after 48 hrs by MTT assay; assay type: functional; settings: KM12, 48 h
[18] = test system: CAKI-1; assay: Anticancer activity against human Caki1 cells after 48 hrs by MTT assay; assay type: functional; settings: CAKI-1, 48 h
[19] = test system: MDA-MB-468; assay: Anticancer activity against human MDA-MB-468 cells after 48 hrs by MTT assay; assay type: functional; settings: MDA-MB-468, 48 h
[20] = test system: HL-60; assay: Induction of cell cycle arrest at G2/M phase in human HL60 cells assessed as decrease in CDK1 protein expression after 24 hrs by Western blot analysis; assay type: functional, cell-based
In short: (§2)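 HL-60 cells at 2 × 10⁵/mL were exposed to the indicated concentrations for 24 h, washed in PBS and lysed for total protein. Immunoblots used HRP-linked secondary antibodies with ECL detection. Cyclin B1, CDK1, caspase-3 (17 kDa active form) and PARP (85 kDa fragment) were quantified and normalised to β-actin.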

[21] = test system: HL-60; assay: Induction of apoptosis in human HL60 cells assessed as PARP cleavage at 0.1 to 1.0 uM after 24 hrs by Western blot analysis; assay type: functional, cell-based; in short: as §2
[22] = test system: OVCAR-4; assay: Anticancer activity against human OVCAR4 cells after 48 hrs by MTT assay; assay type: functional; settings: OVCAR-4, 48 h
[23] = test system: M14; assay: Anticancer activity against human M14 cells after 48 hrs by MTT assay; assay type: functional; settings: M14, 48 h
[24] = test system: HCT-116; assay: Anticancer activity against human HCT116 cells after 48 hrs by MTT assay; assay type: functional; settings: HCT-116, 48 h
[25] = test system: HL-60; assay: Induction of apoptosis in human HL60 cells assessed as caspase-3 activation at 0.1 to 1.0 uM after 24 hrs by Western blot analysis; assay type: functional, cell-based; in short: as §2
[26] = test system: HL-60; assay: Cell cycle arrest in human HL60 assessed as cell accumulation in G0/G1 phase at 1 uM after 24 hrs by propidium iodide staining-based flow cytometric analysis; assay type: functional; in short: as §1
[27] = test system: SN12C; assay: Anticancer activity against human SN12C cells after 48 hrs by MTT assay; assay type: functional
[28] = Anticancer activity against human Hs 578T cells after 48 hrs by MTT assay; assay type: functional
[29] = test system: K562; assay: Anticancer activity against human K562 cells after 48 hrs by MTT assay; assay type: functional; settings: K562, 48 h
[30] = test system: SNB-19; assay: Anticancer activity against human SNB19 cells after 48 hrs by MTT assay; assay type: functional; settings: SNB-19, 48 h
[31] = test system: HL-60; assay: Induction of apoptosis in human HL60 cells assessed as formation of apoptotic bodies at 1 uM after 24 hrs; assay type: functional, cell-based
In short: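 HL-60 cells were exposed to 1 μM for 24 h. Apoptotic morphology, scored as cell shrinkage and apoptotic bodies, was examined by microscopy at 200×.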

[32] = read-out: pLC50 (the source's name) (converted)

## Cc1ccc(-c2cc(=O)c3cc4c(cc3[nH]2)OCO4)[se]1
[1]
  GI50: 0.427 µM
[1]; [32]
  CC50: > 100 µM
[1]; read-out: pTGI
  TGI: > 100 µM
[2]
  GI50: 0.229 µM
[2]; [32]
  CC50: > 100 µM
[2]; read-out: pTGI (converted)
  TGI: 0.589 µM
[3]
  GI50: 0.316 µM
[3]; [32]
  CC50: > 100 µM
[3]; read-out: pTGI
  TGI: > 100 µM
[4]
  Activity: 10.2%
[5]
  Activity: 41.6%
[6]
  GI50: 0.617 µM
[6]; [32]
  CC50: > 100 µM
[6]; read-out: pTGI
  TGI: > 100 µM
[7]
  GI50: 0.324 µM
[7]; [32]
  CC50: > 100 µM
[7]; read-out: pTGI
  TGI: > 100 µM
[8]
  GI50: 0.302 µM
[8]; [32]
  CC50: > 100 µM
[8]; read-out: pTGI
  TGI: > 100 µM
[9]
  Activity: 8.3%
[10]
  growth inhibition (GI): Dose-dependent effect
[11]
  GI50: > 100 µM
[11]; [32]
  CC50: > 100 µM
[11]; read-out: pTGI
  TGI: > 100 µM
[12]
  GI50: 0.347 µM
[12]; [32]
  CC50: > 100 µM
[12]; read-out: pTGI
  TGI: > 100 µM
[13]
  GI50: 0.331 µM
[13]; [32]
  CC50: > 100 µM
[13]; read-out: pTGI
  TGI: > 100 µM
[14]
  Activity: 36.2%
[15]
  GI50: 0.339 µM
[15]; [32]
  CC50: > 100 µM
[15]; read-out: pTGI
  TGI: > 100 µM
[16]
  Activity: 44.3%
[17]
  GI50: 0.263 µM
[17]; [32]
  CC50: > 100 µM
[17]; read-out: pTGI
  TGI: > 100 µM
[18]
  GI50: 1.82 µM
[18]; [32]
  CC50: > 100 µM
[18]; read-out: pTGI
  TGI: > 100 µM
[19]
  GI50: 0.562 µM
[19]; [32]
  CC50: > 100 µM
[19]; read-out: pTGI
  TGI: > 100 µM
[20]
  Activity: Dose-dependent effect
[21]
  Activity: Active
[22]
  GI50: 0.575 µM
[22]; [32]
  CC50: > 100 µM
[22]; read-out: pTGI
  TGI: > 100 µM
[23]
  GI50: 0.229 µM
[23]; [32]
  CC50: > 100 µM
[23]; read-out: pTGI
  TGI: > 100 µM
[24]
  GI50: 0.288 µM
[24]; [32]
  CC50: > 100 µM
[24]; read-out: pTGI
  TGI: > 100 µM
[25]
  Activity: Active
[26]
  Activity: 14.3%
[27]
  GI50: 0.603 µM
[27]; [32]
  CC50: > 100 µM
[27]; read-out: pTGI
  TGI: > 100 µM
[28]
  GI50: 0.347 µM
[28]; [32]
  CC50: > 100 µM
[28]; read-out: pTGI
  TGI: > 100 µM
[29]
  GI50: 0.282 µM
[29]; [32]
  CC50: > 100 µM
[29]; read-out: pTGI
  TGI: > 100 µM
[30]
  GI50: 0.389 µM
[30]; [32]
  CC50: > 100 µM
[30]; read-out: pTGI
  TGI: > 100 µM
[31]
  Activity: Active
